# Screening results: PubChem, several laboratories
# The list is not random: actives were taken first. Their share in the collection is about 4.8%.
# UCH37 inh = inhibitors of human UCH37 deubiquitinase, primary screen, biochemical, Ub-AMC cleavage, fluorescence; inhibition, % (test concentration not listed); Ubiquitin carboxyl-terminal hydrolase isozyme L5 (Homo sapiens), Q9Y5K5; purified proteasome/UCH37; 0.33% of 330,000 active;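 active = mean inhibition over replicate wells above about 20%, limit read from the data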;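 also: 0% = compound-free wells with enzyme and 100% = wells lacking proteasome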
#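 Material: human UCH37 enzyme supplied as purified proteasome complex. Measure: % inhibition of Ub-AMC cleavage fluorescence. Medium: pH 7.4 Tris-HCl (50 mM) with ovalbumin, ATP-MgCl2, DTT. Times: 30 min preincubation with enzyme, 25 min cleavage at room temperature. Detection: AMC fluorescence intensity at 355/460 nm.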
# pPAFAH FP inh = pPAFAH enzyme inhibitors, primary screen, biochemical, fluorescence polarization, human | Platelet-activating factor acetylhydrolase (Homo sapiens), Q13093 | 1.5% of 330,000 active | recombinant pPAFAH, FP-rhodamine probe fluorescence polarization | inhibition, % at 3.39 µM | AID 463082, 2010;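 active = inhibition above the mean inhibition across the screen plus 3 SD, cut at about 25% in these data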;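 also: inhibitors block binding of the rhodamine activity-based probe so polarization drops; 0% = enzyme with DMSO and 100% = wells lacking pPAFAH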
# GRIN3A LBD mod = binders of NR3A ligand-binding domain, primary screen, biophysical, differential scanning fluorimetry, uHTS. 2.5% of 340,000 active. NR3A LBD differential scanning fluorimetry, Tm shift; 0% = protein alone, 100% = glycine-bound protein. Tm shift relative to glycine control, % at 25 µM;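 active = melting temperature shift of at least 10% of the positive control shift, at one fixed dose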
# PAFAH1B2 inh = PAFAH1B2 enzyme inhibitors, primary screen, biochemical, fluorescence polarization, human; recombinant PAFAH1B2, FP-rhodamine activity probe; Platelet-activating factor acetylhydrolase IB subunit alpha2 (Homo sapiens), P68402; 1.2% of 340,000 active; inhibition, % at 3.39 µM;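 active = inhibition above the mean of all tested compounds plus 3 SD, cut at about 24% in these data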;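 also: 0% = enzyme with DMSO and 100% = wells lacking PAFAH1B2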
# Target sequence (P68402 whole entry, looked up): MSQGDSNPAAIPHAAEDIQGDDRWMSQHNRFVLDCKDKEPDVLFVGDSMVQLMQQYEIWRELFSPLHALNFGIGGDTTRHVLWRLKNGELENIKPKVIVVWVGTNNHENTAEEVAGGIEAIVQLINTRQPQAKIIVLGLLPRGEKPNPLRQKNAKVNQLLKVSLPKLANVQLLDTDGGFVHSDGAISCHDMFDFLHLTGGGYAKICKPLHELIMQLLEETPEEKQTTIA
# PAFAH2 FP inh = PAFAH2 enzyme inhibitors, primary screen, biochemical, fluorescence polarization, human; 0.99% of 340,000 active; Platelet-activating factor acetylhydrolase 2, cytoplasmic (Homo sapiens), Q99487; AID 492956, 2010; recombinant PAFAH2, FP-rhodamine activity probe; inhibition, % at 3.39 µM;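 active = inhibition above the mean over all tested compounds plus 3 SD, cut at about 30% in these data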;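 also: inhibitors block probe labeling of enzyme so polarization drops; 0% = enzyme with DMSO and 100% = wells lacking PAFAH2 protein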
# PAFAH1B3 FP inh = PAFAH1B3 enzyme inhibitors, primary screen, biochemical, fluorescence polarization, human. Platelet-activating factor acetylhydrolase IB subunit alpha1 (Homo sapiens), Q15102. recombinant PAFAH1B3, FP-rhodamine probe. inhibition, % at 3.39 µM. 0.28% of 340,000 active. AID 492972, 2010;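 active = inhibition above the screen-wide average of all tested compounds plus 3 SD, cut at about 25% in these data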;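 also: 0% = enzyme with DMSO only and 100% = wells lacking PAFAH1B3 protein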
# Target sequence (Q15102 whole entry, looked up): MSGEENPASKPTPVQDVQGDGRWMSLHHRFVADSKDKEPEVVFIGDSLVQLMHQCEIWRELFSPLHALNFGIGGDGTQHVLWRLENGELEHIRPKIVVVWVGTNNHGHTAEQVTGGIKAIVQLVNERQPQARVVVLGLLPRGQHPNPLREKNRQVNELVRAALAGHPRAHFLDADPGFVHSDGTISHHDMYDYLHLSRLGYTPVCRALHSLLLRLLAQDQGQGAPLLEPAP
# Starred values were filed as active, the others as inactive; i = inactive; · = not tested or not shown.
SMILES,UCH37 inh,pPAFAH FP inh,GRIN3A LBD mod,PAFAH1B2 inh,PAFAH2 FP inh,PAFAH1B3 FP inh
CC(=NNC(=O)C1CC1c1ccccc1)c1cccc([N+](=O)[O-])c1 (stereo not given),-2.7,·,·,·,·,·
O=C(NCc1ccco1)C1CC(c2ccc(Cl)c(Cl)c2)=NO1 (stereo not given),3.5,5.6,2.3,-2.9,-1.8,9.7
Cc1ccc(CNC(=O)Cn2c(=O)n(CC(=O)N3CCCCC3)c(=O)c3sccc32)cc1,1.7,2.4,2.3,7.9,-2.3,7.6
CCCCCCN=C1CC(C)(C)CC(=O)/C1=C(\O)CCC,3.6,·,·,·,·,·
COc1ccc2nc(NS(=O)(=O)c3ccc(NC(C)=O)cc3)sc2c1,3.2,5.9,-6.4,1.5,13.8,7.5
O=C(OCC(=O)N1CCc2ccccc21)c1cc(S(=O)(=O)N2CCOCC2)ccc1F,0.6,·,-0.4,1.2,-2.1,-2.3
O=C(CN1C(=O)CSc2ccccc21)NN=Cc1ccco1,1.8,·,·,·,·,·
CC(=O)Nc1ccc(S(=O)(=O)N(C)CC(=O)OCC(=O)NC(C)C23CC4CC(CC(C4)C2)C3)cc1 (stereo not given),0.9,-3.0,-8.5,24.7*,6.8,8.2
Cc1ccc(NS(=O)(=O)c2ccc(NC(=O)c3cccs3)cc2)cc1,-0.8,11.5,19.9*,0.4,-17.2,3.6
COc1cc(C)ccc1OCCOc1c(C)cc(Cl)cc1Cl,2.3,1.7,10.4*,3.7,12.1,-1.6
Cc1ccc(S(=O)(=O)Nc2ccc3nc(C)oc3c2)cc1,·,·,11.2*,20.1,0.5,3.8
Cc1nc(NN=Cc2cccc(F)c2)cc(N2CCOCC2)n1,5.0,·,·,·,·,·
O=C(N=Nc1c(O)[nH]c2ccccc12)c1cc(-c2cccs2)[nH]n1,·,14.2,22.3*,7.5,0.1,8.0
Nc1n[nH]c(N)c1N=Nc1ccc(Cl)cc1Cl,3.6,5.5,20.1*,5.6,-2.2,9.1
COC(=O)c1cnn(-c2ccccc2)c1C=NNC(=S)Nc1ccccc1,1.5,·,·,·,·,·
Cc1onc(-c2ccccc2Cl)c1C(=O)Oc1cc(N)n(S(=O)(=O)c2ccc(F)cc2)n1,2.1,5.7,0.6,35.9*,3.5,10.6
O=C(Nc1ccc(Cl)cc1)C1=Cc2cc(Cl)ccc2OC1,0.9,-15.3,25.8*,-0.2,-7.4,1.2
Cc1cc(Nc2ccc([N+](=O)[O-])cc2)c2ccccc2n1,5.1,1.8,-0.7,2.9,6.4,-1.7
Cc1ccc(-n2[nH]c(C)c(C=Nc3ccc4[nH]c(=O)[nH]c4c3)c2=O)cc1C,-0.5,17.5,15.6*,-0.1,13.1,9.2
CCOC(=O)c1c(N=CC2=C(O)CC(C)(C)CC2=O)sc(C(C)=O)c1C,6.0,·,·,·,·,·
CCc1ccc(NC(=O)CCc2nnc3ccc(N4CCC5(CC4)OCCO5)nn23)cc1,1.6,1.1,10.8*,2.5,5.8,3.7
COc1ccc(OCC(=O)NN=C2C=C(C)CC2)cc1,-1.6,·,·,·,·,·
COc1cc(C2C(C(=O)c3cc4ccccc4o3)=C(O)C(=O)N2c2cc(C)on2)cc(OC)c1OC (stereo not given),·,8.0,-1.4,4.8,-1.5,4.6
NC(=O)/C(=N\OC(=O)c1ccco1)c1nc(-c2ccc(Br)cc2)cs1,·,32.2*,-3.9,14.8,6.6,24.9
Cc1nn(-c2ccccc2)c(N2CCCC2)c1C=NNc1ccc(S(N)(=O)=O)cc1[N+](=O)[O-],6.9,·,·,·,·,·
SMILES,UCH37 inh,pPAFAH FP inh,GRIN3A LBD mod,PAFAH1B2 inh,PAFAH2 FP inh,PAFAH1B3 FP inh
CCc1nn2cc(C(=O)c3cc(Cl)ccc3O)cnc2c1-c1ccc(F)cc1,7.6,-5.5,26.7*,-3.0,-27.1,-1.3
O=C(O)CC1S/C(=N/N=C/C=C/c2ccccc2[N+](=O)[O-])NC1=O (stereo not given),·,-3.8,1.4,4.8,-2.0,-0.3
N#CC(=NO)c1nc2ccccc2[nH]1,-1.6,·,·,·,·,·
O=C(Cc1cccs1)N=Nc1c(O)[nH]c2ccccc12,2.8,5.7,-2.2,3.9,9.0,6.0
Cc1ccc(NS(=O)(=O)c2ccc(NC(=O)c3ccc(-c4ccccc4)cc3)cc2)c(C)c1,1.8,0.7,10.1*,-5.7,-32.4,-23.3
Cc1c(/C=N\NC(=O)C2COc3ccc(C(C)(C)C)cc3O2)c2ccccc2n1C (stereo not given),·,26.9*,10.1*,-1.3,-10.9,6.5
CN(C)c1ccc(N=Nc2ccc(S(=O)(=O)O)cc2)c2ccccc12,16.9,29.6*,-0.7,3.2,12.7,4.5
Cc1ccc(NS(=O)(=O)c2ccc(NC(=O)c3ccccc3C(=O)O)cc2)c(C)c1,2.1,33.6*,1.1,10.7,4.2,4.2
O=C(Nc1ccc(OC(F)F)c(Cl)c1)C(c1ccccc1)c1ccccc1,-1.0,-19.3,20.9*,-13.0,-38.5,-21.4
O=C(NN=Cc1c(F)cccc1Cl)C1CC1,2.0,·,·,·,·,·
Cc1nnc(NC(=O)c2cc(-c3ccco3)nc3ccccc23)s1,·,27.2*,·,2.9,5.8,6.9
CN(CCCCCCCCC(=O)/C=N/O)Cc1ccccc1,·,2.6,-1.0,3.4,0.0,11.0
COc1ccc(S(=O)(=O)NCC2CCCO2)cc1NC(=O)c1ccccc1 (stereo not given),4.0,4.7,9.6,-6.4,-6.3,-4.0
CCCCn1c(=O)c(C(=O)OCC)c(O)c2ccccc21,2.1,-1.7,2.5,-5.2,1.1,6.3
CC(C)N(Cc1ccccc1)C(=O)CN1C(=O)NC2(CCCc3ccccc32)C1=O (stereo not given),5.2,6.3,3.3,14.7,-3.8,-1.5
CCn1cnc2cc(NCc3ccc(Cl)cc3)ccc21,-7.8,-1.0,2.2,32.4*,-3.2,3.0
Cc1ccc(NC(=O)CSc2ncn(-c3ccccc3)n2)cc1C,0.3,-8.5,22.2*,5.0,-3.7,9.8
O=c1[nH]c(NCCO)nc2c1C1(CCCC1)Cc1ccccc1-2,i,1.0,-9.1,34.1*,-8.6,10.3
Nc1nonc1-n1nnc(C(=O)NN=Cc2cccc(Cl)c2)c1CN1CCCC1,1.6,·,·,·,·,·
CCC1CCCC1=NNC(=O)c1ccccc1Cl (stereo not given),5.5,·,·,·,·,·
CCOC(=O)C1=C(C)NC2=C(C(=O)c3ccccc32)C1c1cccc2ccccc12 (stereo not given),5.4,4.5,-0.9,-2.5,3.4,12.6
Cc1cc(C)cc(NS(=O)(=O)c2cccs2)c1,0.9,11.9,-2.4,8.1,-0.4,13.8
COc1cc(C=Nn2cnnc2)ccc1OCc1ccc(C)cc1,-2.6,·,·,·,·,·
O=C(COC(=O)COc1ccc(Br)cc1)NC1CCCCCC1,2.6,15.4,3.7,23.2,1.6,2.9
